≈ marks a conversion by molar mass, not a printed value.
How the values were obtained:
[1] = system: SK-OV-3; test: Cytotoxicity against human SKOV3 cells assessed as reduction of cell density incubated for 4 hrs in oxic (aerobic) condition measured 5 days post dose by SRB assay; format: functional, cell-based
Method in brief: (§1)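 Log-phase monolayers given a 4 h drug exposure under aerobic (20% O₂) or anoxic (<20 ppm O₂) conditions. Cells were then stained with sulforhodamine B 5 days later. IC50 was interpolated as the concentration that cut cell density to 50% of same-plate controls. Values are means of two to seven experiments.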

[2] = system: SiHa; test: Cytotoxicity against human SiHa cells assessed as reduction of cell density incubated for 4 hrs in hypoxic (anoxic) condition measured 5 days post dose by SRB assay; format: functional, cell-based; method in brief: as §1
[3] = system: HT-29; test: Hypoxic cytotoxicity ratio, ratio of IC50 for human HT-29 cells in oxic (aerobic) condition to IC50 for human HT-29 cells in hypoxic (anoxic) conditions; format: functional
Method in brief: (§2)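 HCR was calculated as IC50(oxic)/IC50(hypoxic) after 4 h drug exposure at 20% O₂ or <20 ppm O₂, with SRB read-out 5 days later.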

[4] = system: A-375; test: Hypoxic cytotoxicity ratio, ratio of IC50 for human A375 cells in oxic (aerobic) condition to IC50 for human A375 cells in hypoxic (anoxic) conditions; format: functional; method in brief: as §2
[5] = system: SK-OV-3; test: Hypoxic cytotoxicity ratio, ratio of IC50 for human SKOV3 cells in oxic (aerobic) condition to IC50 for human SKOV3 cells in hypoxic (anoxic) conditions; format: functional; method in brief: as §2
[6] = system: A549; test: Hypoxic cytotoxicity ratio, ratio of IC50 for human A549 cells in oxic (aerobic) condition to IC50 for human A549 cells in hypoxic (anoxic) conditions; format: functional; method in brief: as §2
[7] = system: PC-3; test: Hypoxic cytotoxicity ratio, ratio of IC50 for human PC3 cells in oxic (aerobic) condition to IC50 for human PC3 cells in hypoxic (anoxic) conditions; format: functional; method in brief: as §2
[8] = system: HCT-116; test: Cytotoxicity against human HCT116 cells assessed as reduction of cell density incubated for 4 hrs in hypoxic (anoxic) condition measured 5 days post dose by SRB assay; format: functional, cell-based; method in brief: as §1
[9] = system: A549; test: Cytotoxicity against human A549 cells assessed as reduction of cell density incubated for 4 hrs in oxic (aerobic) condition measured 5 days post dose by SRB assay; format: functional, cell-based; method in brief: as §1
[10] = system: A-375; test: Cytotoxicity against human A375 cells assessed as reduction of cell density incubated for 4 hrs in oxic (aerobic) condition measured 5 days post dose by SRB assay; format: functional, cell-based; method in brief: as §1
[11] = system: A549; test: Cytotoxicity against human A549 cells over-expressing human NADPH/cytochrome P450 oxidoreductase assessed as reduction of cell density incubated for 4 hrs in oxic (aerobic) condition measured 5 days post dose by SRB assay; format: functional, cell-based; method in brief: as §1
[12] = system: NCI-H460; test: Cytotoxicity against human H460 cells assessed as reduction of cell density incubated for 4 hrs in oxic (aerobic) condition measured 5 days post dose by SRB assay; format: functional, cell-based; method in brief: as §1
[13] = system: NCI-H460; test: Hypoxic cytotoxicity ratio, ratio of IC50 for human H460 cells in oxic (aerobic) condition to IC50 for human H460 cells in hypoxic (anoxic) conditions; format: functional; method in brief: as §2
[14] = system: C-33-A; test: Cytotoxicity against human C33A cells assessed as reduction of cell density incubated for 4 hrs in oxic (aerobic) condition measured 5 days post dose by SRB assay; format: functional, cell-based; method in brief: as §1
[15] = system: PC-3; test: Cytotoxicity against human PC3 cells assessed as reduction of cell density incubated for 4 hrs in hypoxic (anoxic) condition measured 5 days post dose by SRB assay; format: functional, cell-based; method in brief: as §1
[16] = system: PC-3; test: Cytotoxicity against human PC3 cells assessed as reduction of cell density incubated for 4 hrs in oxic (aerobic) condition measured 5 days post dose by SRB assay; format: functional, cell-based; method in brief: as §1
[17] = system: SiHa; test: Cytotoxicity against human SiHa cells assessed as reduction of cell density incubated for 4 hrs in oxic (aerobic) condition measured 5 days post dose by SRB assay; format: functional, cell-based; method in brief: as §1
[18] = system: NCI-H460; test: Cytotoxicity against human H460 cells assessed as reduction of cell density incubated for 4 hrs in hypoxic (anoxic) condition measured 5 days post dose by SRB assay; format: functional, cell-based; method in brief: as §1
[19] = system: HT-29; test: Cytotoxicity against human HT-29 cells assessed as reduction of cell density incubated for 4 hrs in oxic (aerobic) condition measured 5 days post dose by SRB assay; format: functional, cell-based; method in brief: as §1
[20] = system: C-33-A; test: Hypoxic cytotoxicity ratio, ratio of IC50 for human C33A cells in oxic (aerobic) condition to IC50 for human C33A cells in hypoxic (anoxic) conditions; format: functional; method in brief: as §2
[21] = system: C-33-A; test: Cytotoxicity against human C33A cells assessed as reduction of cell density incubated for 4 hrs in hypoxic (anoxic) condition measured 5 days post dose by SRB assay; format: functional, cell-based; method in brief: as §1
[22] = Cytotoxicity against human H1299 cells assessed as reduction of cell density incubated for 4 hrs in oxic (aerobic) condition measured 5 days post dose by SRB assay; format: functional, cell-based; details: NCI-H1299; method in brief: as §1
[23] = system: A549; test: Hypoxic cytotoxicity ratio, ratio of IC50 for human A549 cells ells over-expressing human NADPH/cytochrome P450 oxidoreductase in oxic (aerobic) condition to IC50 for human A549 cells ells over-expressing human NADPH/cytochrome P450 oxidoreductase in hypoxic (anoxic) conditions; format: functional; method in brief: as §2
[24] = system: HT-29; test: Cytotoxicity against human HT-29 cells assessed as reduction of cell density incubated for 4 hrs in hypoxic (anoxic) condition measured 5 days post dose by SRB assay; format: functional, cell-based; method in brief: as §1
[25] = system: HCT-116; test: Cytotoxicity against human HCT116 cells assessed as reduction of cell density incubated for 4 hrs in oxic (aerobic) condition measured 5 days post dose by SRB assay; format: functional, cell-based; method in brief: as §1
[26] = system: SK-OV-3; test: Cytotoxicity against human SKOV3 cells assessed as reduction of cell density incubated for 4 hrs in hypoxic (anoxic) condition measured 5 days post dose by SRB assay; format: functional, cell-based; method in brief: as §1
[27] = system: A-375; test: Cytotoxicity against human A375 cells assessed as reduction of cell density incubated for 4 hrs in hypoxic (anoxic) condition measured 5 days post dose by SRB assay; format: functional, cell-based; method in brief: as §1
[28] = system: A549; test: Cytotoxicity against human A549 cells ells over-expressing human NADPH/cytochrome P450 oxidoreductase assessed as reduction of cell density incubated for 4 hrs in hypoxic (anoxic) condition measured 5 days post dose by SRB assay; format: functional, cell-based; method in brief: as §1
[29] = system: A549; test: Cytotoxicity against human A549 cells assessed as reduction of cell density incubated for 4 hrs in hypoxic (anoxic) condition measured 5 days post dose by SRB assay; format: functional, cell-based; method in brief: as §1
[30] = system: HCT-116; test: Hypoxic cytotoxicity ratio, ratio of IC50 for human HCT116 cells in oxic (aerobic) condition to IC50 for human HCT116 cells in hypoxic (anoxic) conditions; format: functional; method in brief: as §2
[31] = Hypoxic cytotoxicity ratio, ratio of IC50 for human H1299 cells in oxic (aerobic) condition to IC50 for human H1299 cells in hypoxic (anoxic) conditions; format: functional, NCI-H1299; method in brief: as §2
[32] = system: SiHa; test: Hypoxic cytotoxicity ratio, ratio of IC50 for human SiHa cells in oxic (aerobic) condition to IC50 for human SiHa cells in hypoxic (anoxic) conditions; format: functional; method in brief: as §2
[33] = Solubility in alphaMEM culture medium containing 5% FCS at 22 degC; format: physicochemical
Method in brief: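 Solubility was measured in αMEM with 5% FCS, equilibrated with 5% CO₂/air, at 22 °C.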

[34] = Cytotoxicity against human H1299 cells assessed as reduction of cell density incubated for 4 hrs in hypoxic (anoxic) condition measured 5 days post dose by SRB assay; format: functional, cell-based; details: NCI-H1299; method in brief: as §1

**Q.** Which IC50 [1] does the source give for `COc1cc2cc(C(=O)N3CC(COS(=O)(=O)Cc4ccccc4)c4c3cc([N+](=O)[O-])c3ccccc43)[nH]c2c(OC)c1OC` (centres undefined) here?
**A.** 12000 nM

**Q.** And the IC50 [2]?
**A.** 450 nM

**Q.** And the “Ratio IC50” value [3]?
**A.** 37

**Q.** And the “Ratio IC50” value [4]?
**A.** 4.12

**Q.** And the “Ratio IC50” value [5]?
**A.** 246

**Q.** What about the “Ratio IC50” value [6] of the same compound?
**A.** 3.73

**Q.** And the “Ratio IC50” value [7]?
**A.** 10.2

**Q.** What about the IC50 [8] of the same compound?
**A.** 50 nM

**Q.** And the IC50 [9]?
**A.** 1080 nM

**Q.** What about the IC50 [10] of the same compound?
**A.** 1230 nM

**Q.** What about the IC50 [11] of the same compound?
**A.** 930 nM

**Q.** And the IC50 [12]?
**A.** 250 nM

**Q.** What about the “Ratio IC50” value [13] of the same compound?
**A.** 7.19

**Q.** What about the IC50 [14] of the same compound?
**A.** 430 nM

**Q.** What about the IC50 [15] of the same compound?
**A.** 210 nM

**Q.** And the IC50 [16]?
**A.** 1900 nM

**Q.** And the IC50 [17]?
**A.** 3000 nM

**Q.** And the IC50 [18]?
**A.** 100 nM

**Q.** And the IC50 [19]?
**A.** 9800 nM

**Q.** What about the “Ratio IC50” value [20] of the same compound?
**A.** 15.6

**Q.** What about the IC50 [21] of the same compound?
**A.** 33 nM

**Q.** And the IC50 [22]?
**A.** 510 nM

**Q.** What about the “Ratio IC50” value [23] of the same compound?
**A.** 16.5

**Q.** And the IC50 [24]?
**A.** 360 nM

**Q.** And the IC50 [25]?
**A.** 530 nM

**Q.** And the IC50 [26]?
**A.** 82 nM

**Q.** What about the IC50 [27] of the same compound?
**A.** 410 nM

**Q.** What about the IC50 [28] of the same compound?
**A.** 95 nM

**Q.** What about the IC50 [29] of the same compound?
**A.** 400 nM

**Q.** What about the “Ratio IC50” value [30] of the same compound?
**A.** 12.1

**Q.** And the “Ratio IC50” value [31]?
**A.** 3.6

**Q.** What about the “Ratio IC50” value [32] of the same compound?
**A.** 30.1

**Q.** What about the solubility [33] of the same compound?
**A.** 17 µM (≈ 10.7 µg/mL)

**Q.** And the IC50 [34]?
**A.** 160 nM
